Reference: publication PMC7188312 (Nature, 2019)
Converted amounts (≈) assume the structure as drawn.

What was measured:
[1] = tested on: E. coli; settings: cited from earlier work
[2] = tested on: K. pneumoniae; settings: cited from earlier work
[3] = tested on: Proteus mirabilis KLE 2600; assay: MIC, microbroth dilution, anaerobic; assay type: cell-based; settings: KLE2600
[4] = Cytotoxicity, microplate Alamar Blue assay; assay type: cell-based; settings: human, FaDu pharynx squamous cell carcinoma cells (ATCC HTB-43)
Summary of the method: (§1)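 FaDu, HepG2 and HEK293-RFP cells were grown in Eagle's MEM with 10% FBS at 37°C, 5% CO2. Cells were seeded in exponential growth, and after 24 h the medium was replaced with fresh medium holding 2-fold serial dilutions of test compound made in water. After 72 h, resazurin was added to a final 0.15 mM. […] was read 3 h later. Biological replicates.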

[5] = tested on: Bacteroides fragilis ATCC 25285; assay: MIC, microbroth dilution, anaerobic; assay type: cell-based; settings: ATCC25285
[6] = tested on: Mycobacterium tuberculosis mc^26020; assay: MIC, resazurin; assay type: cell-based
[7] = tested on: E. coli AR350 (mcr-1); assay: MIC, microbroth dilution; assay type: cell-based; settings: Escherichia coli
[8] = tested on: Stenotrophomonas maltophilia KLE 11416; assay: MIC, microbroth dilution, anaerobic; assay type: cell-based; settings: KLE11416
[9] = tested on: P. aeruginosa pmrB 523C>T; assay: MIC, microbroth dilution; assay type: cell-based; settings: Pseudomonas aeruginosa
[10] = Cytotoxicity, microplate Alamar Blue assay; assay type: cell-based; settings: human, HepG2 liver hepatocellular carcinoma cells (ATCC HB-8065)
Summary of the method: as §1

[11] = tested on: Pseudomonas aeruginosa PAO1; assay: MIC, microbroth dilution; assay type: cell-based
[12] = tested on: Faecalibacterium prausnitzii KLE 2243; assay: MIC, microbroth dilution, anaerobic; assay type: cell-based; settings: KLE2243
[13] = tested on: Haemophilus parainfluenzae KLE 2367; assay: MIC, microbroth dilution, anaerobic; assay type: cell-based; settings: KLE2367
[14] = Cytotoxicity, microplate Alamar Blue assay; assay type: cell-based; settings: human
Summary of the method: as §1

[15] = tested on: Acinetobacter baumannii ATCC 17978; assay: MIC, microbroth dilution; assay type: cell-based; settings: ATCC17978
[16] = tested on: Salmonella Typhimurium LT2 ATCC 19585; assay: MIC, microbroth dilution, anaerobic; assay type: cell-based; settings: Salmonella enterica, ATCC19585|TYPHIMURIUM
[17] = tested on: Klebsiella pneumoniae ATCC 700603; assay: MIC, microbroth dilution; assay type: cell-based
[18] = tested on: Bacteroides xylanisolvens KLE 2253; assay: MIC, microbroth dilution, anaerobic; assay type: cell-based; settings: KLE2253
[19] = tested on: E. coli clinical isolates; assay: microbe, parasite or virus in culture; assay type: cell-based; settings: Escherichia coli, E. coli ESBL JMI 1043856
[20] = tested on: K. pneumoniae clinical isolates; assay: microbe, parasite or virus in culture; assay type: cell-based; settings: Klebsiella pneumoniae, K. pneumoniae ESBL JMI 1052654
[21] = tested on: Enterobacter cloacae ATCC 13047; assay: MIC, microbroth dilution, anaerobic; assay type: cell-based; settings: ATCC13047
[22] = tested on: Bacteroides caccae KLE 2423; assay: MIC, microbroth dilution, anaerobic; assay type: cell-based; settings: KLE2423
[23] = target: WT BAM (BamA of BAM) (Escherichia coli, UniProt P0A940); assay: Isothermal Titration Calorimetry; assay type: binding, E. coli; settings: same concentration range as darobactin
Summary of the method: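 BAM was expressed with 0.5 mM IPTG for 3 h, extracted from membranes in DDM and Ni-NTA purified. ITC ran at 25°C in duplicate: 20 μM BAM in 1xPBS with 0.05% DDM in the cell, 200 μM ligand in the syringe, 20 injections 300 s apart, stirring at 300 rpm. Ligand-into-buffer heats were measured as a control. Data were fitted to an independent binding model.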

[24] = target: BAM complex, wild type (Escherichia coli, UniProt P0A940); assay: BAM folding assay; assay type: biochemical, E. coli; settings: WT BAM-nanodiscs, increasing concentrations
[25] = target: BAM complex (BamABCDE), wild type (E. coli) (UniProt P0A940); assay: ITC
[26] = tested on: E. coli MG1655; assay: LPS binding assay; assay type: cell-based; settings: LPS from E. coli O55:B5, 0.5–100 μg ml^−1
Summary of the method: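 Microbroth dilution: E. coli MG1655 at OD600 0.001 in cation-adjusted MHIIB was added to wells holding purified E. coli O55:B5 LPS (0.5–100 μg ml−1) plus serially diluted test compound or polymyxin B. Plates were incubated overnight at 37°C. The growth-inhibiting concentration was read by eye, with and without LPS.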

## NC(N)=NC(=O)CC(Nc1nc(N=C(N)N)nc(NC2CCC(NC(=O)Cn3nnc(-c4ccc(F)cc4)n3)CC2)n1)C1CC1 (centres unmarked) [MRL-494]
[1]
  MIC: 15 µg/mL (≈ 24.1 µM)
[2]
  MIC: 62 µg/mL (≈ 99.6 µM)

## CC1(C)S[C@@H]2[C@H](NC(=O)[C@H](N)c3ccccc3)C(=O)N2[C@H]1C(=O)O [ampicillin]
[3]
  MIC: > 128 µg/mL
[4]
  IC50 at 72 h: > 128 µg/mL
[5]
  MIC: 128 µg/mL (≈ 366 µM)
[6]
  MIC: 16 µg/mL (≈ 45.8 µM)
[7]
  MIC: > 128 µg/mL
[8]
  MIC: > 128 µg/mL
[9]
  MIC: > 128 µg/mL
[10]
  IC50 at 72 h: > 128 µg/mL
[11]
  MIC: > 128 µg/mL
[12]
  MIC: 64 µg/mL (≈ 183 µM)
[13]
  MIC: 128 µg/mL (≈ 366 µM)
[14]
  IC50 at 72 h: > 128 µg/mL
[15]
  MIC: 64 µg/mL (≈ 183 µM)
[16]
  MIC: 2 µg/mL (≈ 5.72 µM)
[17]; ATCC700603
  MIC: 128 µg/mL (≈ 366 µM)
[17]; ATCC700603, K. pneumoniae ATCC700603 (SHV-18)
  MIC: > 128 µg/mL
[18]
  MIC: 1 µg/mL (≈ 2.86 µM)
[19]
  MIC: > 128 µg/mL
[20]
  MIC: > 128 µg/mL
[21]
  MIC: > 128 µg/mL
[22]
  MIC: 2 µg/mL (≈ 5.72 µM)

## WNWSKSF
[23]
  binding to BAM by ITC: no binding
[24]
  inhibition of BAM-ND activity: only minimal effects
[24]; listed as linear peptide
  inhibition of BAM-ND activity: no inhibitory activity

## darobactin (peptide)
[25]
  Kd: 1.2 µM
  dH: -25 kcal/mol

## polymyxin B
[26]
  effect of added purified LPS on antibiotic activity (MIC): antagonized polymyxin activity
